High-throughput results (PubChem BioAssay)
Compounds with a hit are over-represented: about 3.1% of the library has one in this group of screens.
hERG rescue = compounds protecting human hERG from proarrhythmic drug block; 0.51% of 310,000 active; Q12809; CHO-hERG, FluxOR thallium flux, dofetilide IC70 present; AID 1511; activation (rescue from dofetilide block), less the hit threshold, % at 10 µM;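 active = activation above the mean of controls blocked by dofetilide plus 5 SD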;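 also: thallium influx through hERG after potassium depolarization seen as dye fluorescence rise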
KCNQ1 act = human KCNQ1 channel potentiation or activation; P51787; CHO-K1 KCNQ1, thallium flux FluxOR fluorescence; active compounds read high; B-score at 10 µM; 0.35% of 310,000 active;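 active = fluorescence ratio B-score, a plate-corrected score, at least three library SD, with initial intensity B-score within 5 SD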
Target sequence (P51787 whole entry, looked up): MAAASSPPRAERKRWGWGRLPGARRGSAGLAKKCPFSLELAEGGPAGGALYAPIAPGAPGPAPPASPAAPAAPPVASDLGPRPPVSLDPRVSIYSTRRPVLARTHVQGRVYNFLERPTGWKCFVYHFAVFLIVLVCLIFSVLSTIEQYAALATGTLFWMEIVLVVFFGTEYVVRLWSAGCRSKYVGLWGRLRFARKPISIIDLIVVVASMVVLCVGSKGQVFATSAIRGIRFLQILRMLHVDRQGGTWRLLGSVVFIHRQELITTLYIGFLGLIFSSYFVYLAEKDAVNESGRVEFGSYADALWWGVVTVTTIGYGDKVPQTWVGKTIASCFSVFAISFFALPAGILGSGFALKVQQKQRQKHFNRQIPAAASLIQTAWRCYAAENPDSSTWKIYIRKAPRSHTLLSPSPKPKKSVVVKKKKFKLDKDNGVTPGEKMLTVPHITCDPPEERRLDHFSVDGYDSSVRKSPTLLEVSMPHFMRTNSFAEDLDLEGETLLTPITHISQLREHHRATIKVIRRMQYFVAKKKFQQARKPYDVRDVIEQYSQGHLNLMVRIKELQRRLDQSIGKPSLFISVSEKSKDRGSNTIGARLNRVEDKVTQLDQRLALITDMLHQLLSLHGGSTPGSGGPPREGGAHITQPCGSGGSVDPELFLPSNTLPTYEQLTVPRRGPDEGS
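Doses: Single concentration per compound, DMSO matched to controls | Test system: KCNQ1-transfected CHO-K1 cells | Timing: 90 min dye loading and 20 min compound exposure, both at room temperature | Measured by: Kinetic FluxOR thallium fluorescence, 10-s 1-Hz baseline, 110-s post-stimulus read | Medium: Assay buffer with matched DMSO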
KCNQ1 block = human KCNQ1 channel inhibition | B-score at 10 µM | CHO-K1 KCNQ1, FluxOR thallium flux fluorescence; active compounds read high | P51787 | 1.3% of 310,000 active | AID 2642;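 active = compounds whose thallium flux B-score, printed positive for inhibition, exceeds three library SD while starting fluorescence stays within three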;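 also: channel opened by potassium depolarization with thallium stimulus after 20 min compound exposure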
KCNK9 inh = blocks the human KCNK9 two-pore domain potassium channel | Q9NPC2 | HEK293 KCNK9, FluxOR thallium flux fluorescence; active compounds read low | B-score at 10 µM | 1.2% of 310,000 active;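 active = ratio B-score over 3 SD below the library mean, with starting fluorescence within 5 SD of its mean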;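 also: negative B-score means less thallium flux so channel inhibition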
KCNK3 block = human KCNK3 channel inhibition, primary screen. CHO-KCNK3 thallium flux, FluxOR fluorescence; active compounds read low. O14649. B-score at 10 µM. AID 602410. 0.84% of 340,000 active;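 active = B-score under library mean minus 4 SD, starting fluorescence ratio at most library mean plus 5 SD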;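 also: more negative B-score means stronger inhibition of thallium flux through KCNK3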
Large screens that a line does not name were inactive.

Cc1ccc(C(=O)c2ccccc2C(=O)Nc2ccccc2)cc1	none
COc1ccc2[nH]cc(CCn3ccc(O)c(C/C=C/c4ccccc4)c3=O)c2c1	none
CC(=O)C[C@H](O)CC(=O)[C@H]1OC(=O)CCCCCCc2ccccc21	none (no result: hERG rescue, KCNQ1 act, KCNQ1 block, KCNK9 inh)
CS(=O)(=O)c1ccc(Cl)c(NC(=O)CSc2n[nH]c(-c3cccs3)n2)c1	none (no result: hERG rescue, KCNQ1 act, KCNQ1 block, KCNK9 inh)
Cc1sc2nc(CN3CCOCC3)nc(NS(=O)(=O)c3cc(Cl)ccc3Cl)c2c1C	none (no result: hERG rescue, KCNQ1 act, KCNQ1 block, KCNK9 inh)
CC(C)c1ccc(CC(C)C2C3=C(CCCC3=O)OC3=C2C(=O)CCC3)cc1 (stereo not drawn)	KCNQ1 block 7
Cc1ccc(C(=O)CSc2nnc(C3CC3)n2C2CC2)s1	none (no result: hERG rescue, KCNQ1 act, KCNQ1 block, KCNK9 inh)
O=C(Oc1cccc(C(=S)N2CCOCC2)c1)c1ccccc1	none
Cc1nc(N2CCCCC2)c2c(-c3cccs3)csc2n1	KCNK9 inh -7.3
Cc1ccc(C)c(OCC(=O)Nc2cc(NC(=O)COc3cc(C)ccc3C)cc(C(=O)O)c2)c1	none
CC1=NOC(=O)/C1=C\c1ccc(-c2ccc(Cl)c(C(=O)O)c2)o1	none
CS(=O)(=O)C1=NSC2=NC(=O)/C(=C\c3cccn3-c3ccc(Cl)cc3)C(=N)N21	KCNQ1 block 7
COc1ccc(OC)c(NC(=O)c2c(NC(=O)c3ccco3)sc3c2CCC3)c1	KCNK9 inh -7.5 (no result: KCNK3 block)
COc1cc(OC)cc(C(=O)NC(=S)N2CCCCCC2)c1	hERG rescue 10
Cc1cc2c(=O)n(CC(=O)N3CCN(c4ccccc4)CC3)cnc2s1	none (no result: hERG rescue, KCNQ1 act, KCNQ1 block, KCNK9 inh)
CCOC(=O)C1=C(C)N=c2s/c(=C/c3ccc(OCC(=O)O)cc3)c(=O)n2C1c1ccc(OC)cc1OC (stereo not drawn)	KCNQ1 block 6
COc1ccc2nc(NC(=O)C3CC(=O)N(c4ccccc4)C3)sc2c1 (stereo not drawn)	none
CCCOc1ccc(C(=O)NNC(=S)NC(=O)c2cc(-c3ccccc3)nc3ccccc23)cc1	KCNQ1 act 19
COc1ccc(CCNS(=O)(=O)c2ccc(Cl)cc2)cc1OC	none
Cc1ccccc1C(=O)NNC(=O)C1CC(=O)N(c2ccc3c(c2)OCCO3)C1 (stereo not drawn)	none (no result: hERG rescue, KCNQ1 act, KCNQ1 block, KCNK9 inh)
C=CCN(CC=C)C(=S)NC(=O)c1ccc(OC)c(Br)c1	hERG rescue 33.3, KCNQ1 act 32
COc1ccc(N2C3=C(CC4=C2CCCC4=O)C(=O)CCC3)cc1	KCNK9 inh -6.6
O=C1OC(c2ccccc2)(c2cc(Br)ccc2O)c2ccccc21 (stereo not drawn)	KCNK3 block -9.8 (no result: hERG rescue, KCNQ1 act, KCNQ1 block, KCNK9 inh)
COc1ccccc1CN1CCc2c([nH]c3ccccc23)C1	none
Cc1[nH]n(-c2ccccc2)c(=O)c1/C=N/NC(=O)c1cccc(F)c1	none
Cc1ccc(-c2nc3ccc(Cl)cc3c(=O)n2O)cc1	hERG rescue 56, KCNQ1 act 63
Cn1c(NC(=O)c2ccccc2)cc(=O)n(C)c1=O	none
CC(C)(C)C(=O)/C=c1\[nH]c(=O)/c(=C\c2ccc(F)cc2)s1	KCNK9 inh -8
O=C(COC(=O)CCCc1nc2ccccc2s1)NC(=O)NCc1ccco1	hERG rescue 6.4
COc1cccc(CNC(=O)c2cc(S(=O)(=O)N3CCOCC3)cn2C)c1	none
CC(C)(C)[C@H]1COC(=O)[C@@H](Cc2ccc(F)cc2)CC/C=C/C[C@@H](CC(=O)N[C@@H](CO)Cc2ccccc2)C(=O)N1	none (no result: hERG rescue, KCNQ1 act, KCNQ1 block, KCNK9 inh)
COc1cccc(N(C(=O)Cn2nnc(-c3ccc(C)o3)n2)C(C(=O)NC(C)(C)C)c2cccs2)c1 (stereo not drawn)	hERG rescue 6.4
CCOC(=O)N1CCN(c2nc(N(c3ccccc3)c3ccccc3)nc(-n3ccnc3)n2)CC1	KCNQ1 block 8 (no result: KCNK3 block)
N#CCSc1nnc(COc2cccc3ccccc23)n1-c1ccccc1	none
CC(C)CC1(C)N=C(c2ccccc2)C(=S)N1 (stereo not drawn)	none
CCOc1cc(C2Nc3ccccc3C(=O)N2c2ccccc2OC)ccc1O (stereo not drawn)	hERG rescue 19
COC(=O)c1c(C)[nH]c(C(=O)NCc2ccco2)c1C	none
Cc1ccc(OCCN2C(=O)c3ccccc3C2=O)c([N+](=O)[O-])c1	KCNQ1 act 9
COc1ccc(-n2c(NC(=O)c3ccc(Br)o3)c(C#N)c3nc4ccccc4nc32)cc1	KCNQ1 block 7 (no result: KCNK3 block)
O=C(CC1C(=O)N(c2ccccc2)C(=S)N1c1ccccc1)c1ccccc1 (stereo not drawn)	none
CC1(C(=O)O)CCC(C(=O)NC2CCCCC2)C1(C)C (stereo not drawn)	KCNK9 inh -7.6
Cc1ccccc1C(=O)Oc1ccc2ccc(O)cc2c1	none
C=CCc1cccc(/C=N/NC(=O)c2ccccc2Br)c1O	none
COc1ccc(CCNC(=O)CSc2cn(Cc3ccccc3)c3ccccc23)cc1OC	none
CSc1nc(Cl)c(Cc2ccc(OC(C)C)cc2)c(N2CCOCC2)n1	KCNQ1 block 7, KCNK9 inh -7.5
CC(C)(C)c1ccc(C(=O)NC(=S)NNC(=O)c2cccs2)cc1	KCNQ1 act 12
CC1CC(C)CN(C(=O)c2cccc(S(=O)(=O)Nc3cc(C(F)(F)F)ccc3Cl)c2)C1 (stereo not drawn)	KCNQ1 block 7
CCCCCOC(=O)c1ccc(OC(=O)c2cncc(Br)c2)cc1	none
CCOc1ccccc1NC(=O)CSc1nnc(CNC(=O)c2cccs2)o1	none
CC1(C(=O)CSc2ncn[nH]2)CCC(=O)O1 (stereo not drawn)	hERG rescue 5.0 (no result: KCNK3 block)
COc1ccc(C2CC(=O)CCN2S(=O)(=O)c2ccc(C)cc2)cc1 (stereo not drawn)	none (no result: hERG rescue, KCNQ1 act, KCNQ1 block, KCNK9 inh)
CC1(C)CC(=O)C=C(Nc2ccc(Cl)cc2)C1	none
CCCC[C@H](CN(N=O)[C@@H](Cc1ccccc1)CN(C)N=O)N(CCc1ccccc1)N=O	KCNQ1 block 6
N#CCSc1nnc(COc2cccc3ccccc23)n1-c1cccc(Cl)c1	hERG rescue 40.4
CC1CCCN(S(=O)(=O)c2ccc(S(=O)(=O)N3CCCC3)cc2)C1 (stereo not drawn)	none
COc1ccc(/C=C2\Sc3ccc(C(=O)NCCN4CCCCCC4)cc3N(C)C2=O)cc1	KCNQ1 block 9
Cc1c(NC(=O)c2cc(-n3cnnc3)ccc2Cl)cccc1-c1nc2ccccc2s1	none
O=C(NC1CCCCC1)C(c1ccccc1)N(Cc1ccc2c(c1)OCO2)C(=O)c1cnsn1 (stereo not drawn)	KCNQ1 block 6
CC(C)(C)NS(=O)(=O)c1ccc(C(=O)Nc2ccc3c(c2)OCO3)cc1	none
COC(=O)Cn1c2c(c3cc(C)ccc31)CCCC2NC(C)c1ccccc1 (stereo not drawn)	hERG rescue 4.9
CCN(CC(=O)Nc1ccc(NC(C)=O)cc1)C(=O)CCCOc1ccc(C(C)(C)C)cc1	none
Cc1cnc(C(=O)OCC(=O)N2CCN(S(=O)(=O)c3ccc(Cl)cc3)CC2)cn1	none
Cc1ccccc1NC(=S)NC(=O)c1cc(-c2ccccc2)nc2ccccc12	KCNQ1 act 19
O=[N+]([O-])c1ccc(O)c(-c2cc(C(F)(F)F)nc(-c3ccccc3)n2)c1	KCNQ1 block 7
CC(C)(C)OC(=O)NCCCCCc1nnc(SCC(N)=O)o1	hERG rescue 4.6
CCN(CC)c1ccc(/C=C/c2nc3ccccc3s2)cc1	KCNQ1 block 8 (no result: KCNK3 block)
O=C(Nc1ccc(C(=O)Oc2ccccc2)c(O)c1)c1ccccc1	KCNK9 inh -7.2
